T cruzi repl = blocks replication of Trypanosoma cruzi | inhibition, % (concentration not given with the values) | T. cruzi beta-gal in NIH3T3, luminescence, 90 h | hit rate 1.4% among 300,000 | AID 1885;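 active means mean inhibition across valid replicates above about 55%, limit read from the data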;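 further: signal also drops with host cell toxicity which is not excluded here; 0% = plate median of DMSO wells and 100% = zero luminescence signal; higher percent means less beta-gal luminescence so fewer parasites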
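System: mouse NIH/3T3 fibroblasts infected with β-gal-expressing T. cruzi Tulahuen C4 / Input: NIH/3T3 cells, 5,000 per well / Buffer or medium: Low-serum DMEM with 2% FBS / Probe or stimulus: 5000 reporter trypomastigotes per well / Schedule: ≥90 h infection period, 3 h prior cell attachment / Measured by: GalScreen luminescence, 60 min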
Mdm2 MdmX PPI = inhibitors of human Mdm2/MdmX interaction. SaOS-2 split-luciferase Mdm2/MdmX complementation, luminescence. inhibition, % at 8 µM. hit rate 3% among 330,000. AID 485346;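 active means inhibition of at least 50% at 8 µM in the primary screen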
SKKanGAS inh = inhibitors of SKKanGAS S. pyogenes growth in kanamycin (SK-promoter or general growth effect); hit rate 1.3% among 300,000; AID 1662; BacTiter-Glo, 6 h; inhibition, % at 7.5 µM;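 active means mean replicate score, as percent of positive control median, at least 50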;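 further: strain carries kanamycin resistance gene driven by streptokinase promoter and grows in 40 µg/ml kanamycin; loss of luminescence reflects streptokinase promoter inhibition or plain growth inhibition; 0% = median of DMSO wells and 100% = positive control at its reference dose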
Calb FLC = C. albicans growth modulation with fluconazole | growth inhibition, % (test concentration not listed) | AID 1979 | C. albicans CaCi-2 + fluconazole, Alamar Blue growth, 48 h | hit rate 0.57% among 300,000;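 active means growth inhibition above about 58% in most replicates, limit read from the data, passing the limit was not always enough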;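 further: all wells also contain fluconazole at 8 µg/ml as a sub-toxic cotreatment; 0% = median of DMSO wells and 100% = median of geldanamycin control wells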
Beta apoptosis = beta cell apoptosis inhibition. INS-1E cytokine-induced death, ATP luminescence, 48 h; percent of positive-control rescue, neutral wells zero. protection from apoptosis, % (test concentration not listed). hit rate 0.8% among 300,000. AID 435005;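 active means Every replicate reaches about 75%, or at least half do and their mean reaches it too, limit read from the data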;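 further: 0% = cytokine-treated negative control wells and 100% = positive control rescue; higher means more ATP so stronger rescue from cytokine killing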
CSC inhib = blocks cancer stem cells | cancer stem cell-like cells viability, luminescence | inhibition, % at 7.5 µM | hit rate 1.1% among 300,000 | AID 2717; in the data active means inhibition above about 75%; tested in HMLE shEcad cells
Mdm2 MdmX conf = human Mdm2/MdmX binding inhibition, confirmed; inhibition, % at 8 µM; luminescent assay; hit rate 55% among 10,000; shares compounds with Mdm2 MdmX PPI; in the data active means inhibition above about 40%
FLuc counter = inhibits full-length luciferase, flagging false Mdm2/MdmX hits. hit rate 77% among 6,200. AID 504607. inhibition, % at 8 µM. SaOS-2 full-length luciferase counterscreen, luminescence. shares compounds with Mdm2 MdmX PPI;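 active means mean inhibition at 8 µM reaching about 37%, which flags the compound as non-specific, limit read from the data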;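 further: p53-null SaOS-2 cells with luciferase driven by a doxycycline-inducible promoter; compound on cells about two nights before reading with doxycycline added after day one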
The depositor's hits bear a star; ? = inconclusive; · = not tested or not shown. Only some compounds are listed: those with a hit (about 5.7% of all), similar ones and a draw of the others.

SMILES | T cruzi repl | Mdm2 MdmX PPI | SKKanGAS inh | Calb FLC | Beta apoptosis | CSC inhib | Mdm2 MdmX conf | FLuc counter
Clc1nc(Nc2ccc(N3CCOCC3)cc2)c2ccccc2n1 | -20.9 | 18.0 | 1.3 | 8.2 | · | · | · | ·
O=[N+]([O-])c1ccc(O)c(Nc2ncnc3ccccc23)c1 | 4.2 | 60.2* | -0.8 | 45.3 | -2.9 | 13.0 | 17.3 | ·
O=C(COc1ccc(Oc2ccccc2)cc1)NCc1cn2ccccc2n1 | 39.3 | 56.0* | -12.0 | 37.1 | 2.2 | 60.0 | 56.6* | 73.0*
Cc1cc(-c2ccc(S(=O)(=O)N3CCCCC3)s2)on1 | 4.3 | 3.9 | -1.4 | -6.1 | 1.5 | -18.1 | · | ·
C/C(=N\NC(=O)c1nnn(-c2nonc2N)c1CSc1ccc(C)cc1)c1ccco1 | 8.9 | 62.1* | -3.5 | 20.2 | 2.8 | 1.5 | 0.1 | ·
CCC(=O)c1ccc(OCC(=O)Nc2cc(S(=O)(=O)N3CCCCC3)ccc2N2CCN(CC)CC2)cc1 | 45.0 | 29.8 | -2.8 | 3.1 | 9.0 | -8.3 | · | ·
CCC(=O)Nc1ccc(C2=Nn3c(nnc3C(C)C)SC2)cc1 | -0.3 | -15.9 | -3.0 | -2.1 | 0.3 | 0.8 | · | ·
O=C(OC1CCN(c2ncc(C(F)(F)F)cc2Cl)CC1)c1ccc(Cl)cc1 | -4.2 | 21.9 | 29.7 | 44.7 | -7.5 | -23.0 | · | ·
COc1ccc2c(-c3ccc(OCCN4CCOCC4)cc3)c(-c3ccccc3OC)sc2c1 | · | 6.9 | · | · | · | · | · | ·
CCCn1c(SCC(=O)c2cc(C)n(C3CC3)c2C)n[nH]c1=O | · | -5.6 | · | · | -5.7 | · | · | ·
COc1ccc(Cc2nnc(NC(=O)c3cc(OC)cc(OC)c3)s2)cc1 | 1.3 | 52.0* | 12.0 | 11.0 | -8.2 | 58.1 | 46.1* | 86.1*
COc1nc(-c2ccc(Cl)cc2Cl)nc2ccccc12 | -15.1 | -6.7 | 11.3 | 3.5 | 16.6 | -2.7 | · | ·
COc1cccc2sc(N(CCN(C)C)C(=O)/C=C/c3cccs3)nc12 | -3.9 | 56.0* | -0.7 | -5.8 | 2.7 | 5.9 | 27.4 | ·
O=C(N/N=C/c1cccc(C(F)(F)F)c1)C1CCN(c2ncc(C(F)(F)F)cc2Cl)CC1 | -8.5 | 63.6* | -5.0 | -14.4 | · | 4.3 | -2.1 | ·
COc1ccccc1CN1CCc2c([nH]c3ccccc23)C1 | 17.2 | 22.1 | -7.2 | -5.2 | -1.2 | 8.8 | · | ·
c1ccc(COc2ccccc2CNC23CC4CC(CC(C4)C2)C3)cc1 | 56.2* | 96.3* | 0.3 | 94.9* | 35.0 | 41.3 | 70.4* | 59.3*
CCOC(=O)c1c(C(F)(F)F)cc(-c2ccc(F)cc2)nc1C | -16.7 | 2.5 | -8.1 | -6.5 | 3.0 | 4.9 | · | ·
O=C(CSc1nnnn1-c1cccnc1)Nc1ccccc1F | -16.3 | 25.1 | -1.6 | 0.0 | -4.8 | -1.8 | · | ·
CCS(=O)(=O)c1ccc(O)c(NC(=O)c2ccc(S(=O)(=O)N3CCCCCC3)cc2)c1 | · | 9.7 | · | · | 3.4 | -11.2 | · | ·
CCc1nc2c(cnn2-c2ccc(Cl)cc2)c(=O)n1-c1ccc2c(c1)OCCO2 | 23.8 | 55.7* | 37.9 | -5.7 | -0.2 | 57.4 | 22.4 | ·
N#CC1=C(N)OC2=C(CC/C2=C\c2ccccc2Cl)C1c1ccccc1Cl (stereo not drawn) | 2.9 | 66.3* | · | · | -6.5 | 67.2 | 7.5 | ·
CCn1c(C)nc2cc(-c3nc4n(n3)Cc3ccccc3-4)ccc21 | 11.3 | 92.3* | 64.9* | 13.0 | 71.4 | 92.2* | 99.3* | 51.4*
O=S(=O)(c1ccc(OCC2CO2)cc1)c1ccc(OCC2CO2)cc1 (stereo not drawn) | -38.9 | 87.2* | 8.6 | -3.1 | 25.5 | 14.9 | 33.8 | ·
COc1ccc(OC)c2sc(N(CCN(C)C)C(=O)/C=C/c3cccs3)nc12 | -4.8 | 97.2* | 6.0 | -46.2 | 30.1 | 17.7 | 100.1* | 0.2
CC(C)C(=O)N1CCC2(CC1)Oc1ccc(Cl)cc1C(=O)C21CC(c2ccccc2)=NO1 (stereo not drawn) | 5.2 | 14.8 | 17.0 | 28.2 | -0.8 | 4.4 | · | ·
SMILES | T cruzi repl | Mdm2 MdmX PPI | SKKanGAS inh | Calb FLC | Beta apoptosis | CSC inhib | Mdm2 MdmX conf | FLuc counter
COC(=O)COc1ccc(/C=N/NC(=O)c2ccc(N(Cc3ccccc3)S(C)(=O)=O)cc2)cc1 | 7.5 | 61.2* | 2.2 | 2.1 | -2.5 | 22.5 | 21.9 | ·
C#CCOCCOCCOCCNc1nc(N2CCN(C(=O)CCCCCCCCCCNC(=O)Cn3cc(C[C@@H](C)O)nn3)CC2)nc(N2CCN(C(=O)CCCCCCCCCCNC(=O)[C@@H]([C@H](C)O)n3cc(C)nn3)CC2)n1 | · | 54.4* | · | · | 51.9 | 157.9* | 17.5 | ·
C#CCOc1ccc2c3c(c(=O)oc2c1)CCCC3 | 9.2 | 17.3 | 4.2 | 7.0 | -0.4 | -5.9 | · | ·
COc1ccccc1N1CCN(S(=O)(=O)CCNC(=O)C2CC2)CC1 | -3.5 | 4.5 | 2.0 | -3.7 | -8.2 | 7.2 | · | ·
COc1ccc2[nH]c3c(c2c1)CC(C)NC3=O (stereo not drawn) | -2.0 | 78.3* | -3.6 | -0.4 | -21.0 | -19.7 | 74.0* | 33.6
CCN(C[C@H]1N[C@@](CC)(C(=O)OC)[C@H]2C(=O)N(Cc3ccccc3)C(=O)[C@@H]12)C(=O)c1ccc(C(C)(C)C)cc1 | · | 74.7* | · | · | · | · | 68.2* | 55.0*
CC(=O)Nc1cccc(NC(=O)c2cccc(-c3ccc(O)cc3)c2)c1 | -10.2 | 28.9 | 8.8 | -3.9 | 6.0 | · | · | ·
Cc1ccn2c(=O)c(C(=O)NC3CCCCC3C)c(O)nc2c1 (stereo not drawn) | 14.8 | 66.9* | 6.4 | 18.6 | · | 20.5 | 66.7* | 67.5*
N#Cc1c(N2CCSCC2)nsc1-c1ccccc1Cl | -1.6 | · | 36.1 | 4.9 | -4.5 | 18.5 | · | ·
CC(C)(C)c1cc(Cl)c(O)c(NC(=S)NC(=O)c2cccnc2)c1 | 70.2* | 57.3* | 81.6* | 48.8 | 23.9 | 26.3 | 52.6* | 35.2
CC1(C)CC(=O)/C(=C(\O)CCCN2C(=O)c3ccccc3C2=O)C(=NCC(=O)O)C1 | -24.7 | 20.2 | -12.6 | -20.7 | -3.1 | -3.1 | · | ·
COc1ccccc1NC(=O)N(Cc1ccco1)Cc1cc2ccc(C)c(C)c2[nH]c1=O | 7.2 | 49.7 | 12.9 | 29.8 | -10.3 | -22.8 | · | ·
COc1ccc(NC(=O)CN(C)C(=O)c2sc3ccccc3c2Cl)cc1 | -10.1 | -13.0 | -9.3 | 1.1 | · | 18.7 | · | ·
Cc1cc(-c2nnc(CSc3nnc(NC(=O)c4ccc(C(C)(C)C)cc4)s3)o2)ccc1[N+](=O)[O-] | -28.7 | 59.4* | -3.5 | -0.8 | 23.4 | 2.5 | 6.8 | ·
COc1cc(/C=N/NC(=O)c2cccc([N+](=O)[O-])c2)cc(OC)c1O | -7.7 | -1.5 | -5.0 | ? | -1.0 | -4.9 | · | ·
Cn1cc([N+](=O)[O-])c(C(=O)Nc2ccc(Br)cn2)n1 | -30.6 | 55.9* | 2.1 | 1.0 | -13.4 | 40.0 | 43.5* | 90.3*
COc1ccccc1NC(=O)c1oc2ccccc2c1NC(=O)c1cc(OC)c(OC)c(OC)c1 | -18.8 | 70.5* | -11.9 | 7.7 | 8.9 | 61.1 | 62.1* | 54.0*
Cc1ccccc1NC(=S)N1CCN(Cc2ccc3c(c2)OCO3)CC1 | 13.0 | 20.7 | -2.9 | -43.0 | -7.1 | -15.6 | · | ·
